In paper PMC4464187 (EXCLI Journal, 2014):
Read-outs that look alike come from different tables or passages of the source.

Columns and labels:
[1] = test system: TNF-α levels in the plasma; experiment: Measurement of TNF-α production in plasma of LPS-treated SD rats; type: in vivo, female Sprague Dawley rats; details: LPS 5 mg/Kg i.p., blood 2 h after LPS; for TNF-α plasma level: LPS group 1623 pg/mL
Summary of the method: (§1)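 Female Sprague Dawley rats, 200-250 g, n = 5 per group. Oral doses are given at 12 h intervals: test compound at 20 and 40 mg/Kg, vehicle 10 % Tween 80, or dexamethasone 5 mg/Kg as positive control. LPS 5 mg/Kg is given i.p. 2 h after the final dose. Blood is taken 2 h (TNF-α) or 6 h (IL-1ß) after LPS. Plasma is assayed by rat sandwich ELISA. Mean ± SD, one-way ANOVA with Dunnett's test.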

[2] = test system: IL-1ß levels in the plasma; experiment: Measurement of IL-1ß production in plasma of LPS-treated SD rats; type: in vivo, female Sprague Dawley rats; details: LPS 5 mg/Kg i.p., blood 6 h after LPS; for IL-1ß plasma level: LPS group 912 pg/mL
Summary of the method: as §1

[3] = test system: TNF-α production in LPS stimulated RAW 264.7 cells; experiment: TNF-α assay; type: cell-based; details: Mus musculus, RAW264.7, 6 h, read-out: IC50 for inhibition of TNF-α RAW 264.7
[4] = test system: IL-1ß production in LPS stimulated RAW 264.7 cells; experiment: IL-1ß assay; type: cell-based; details: Mus musculus, RAW264.7, 12 h, read-out: IC50 for inhibition of IL-1β RAW 264.7
Summary of the method: (§2)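 Cells cultured in DMEM with heat-inactivated 10 % FBS, penicillin and streptomycin at 37 °C, 5 % CO2. Test compound in DMSO/water is added at several concentrations for 1 h, then LPS (E. coli 026:B6) 1 µg/mL is added. Incubation runs 6 h for TNF-α and 12 h for IL-1ß. Supernatant cytokine is measured by mouse sandwich ELISA at 450 nm, with curcumin and dexamethasone as standards. Triplicates.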

[5] = test system: TNF-α production in LPS stimulated J774A.1 cells; experiment: TNF-α assay; type: cell-based; details: Mus musculus, J774.A1, 6 h, read-out: IC50 for inhibition of TNF-α J774A.1
Summary of the method: as §2

[6] = test system: IL-1ß production in LPS stimulated J774A.1 cells; experiment: IL-1ß assay; type: cell-based; details: Mus musculus, J774.A1, 12 h, read-out: IC50 for inhibition of IL-1β J774A.1
[7] = test system: NO release in LPS stimulated J774A.1 cells; experiment: NO inhibitory assay; type: cell-based; details: Mus musculus, J774.A1, 24 h, read-out: IC50 for NO inhibition J774A.1
Summary of the method: (§3)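 Cells are kept in DMEM with 10 % heat-inactivated FBS and antibiotics under 5 % CO2 at 37 °C. They are pretreated 1 h with varied concentrations of test compound (DMSO/water), then stimulated with 1 µg/mL LPS (E. coli 026:B6) for 24 h at 37 °C. Supernatant is mixed 1:1 with modified Griess reagent for 30 min and read at 540 nm. Curcumin and L-NAME serve as standards. Triplicates.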

[8] = test system: NO release in LPS stimulated RAW 264.7 cells; experiment: NO inhibitory assay; type: cell-based; details: Mus musculus
Summary of the method: as §3

[9] = RAW264.7, 24 h, read-out: IC50 for NO inhibition RAW 264.7
[10] = RAW264.7, read-out: IC50 for NO inhibition, range over both cells

SMILES	reduction of TNF-α production ([1]; 5 mg/kg p.o.) [%]	TNF-α plasma level ([1]; 5 mg/kg p.o.) [pg/mL]	reduction of IL-1ß production ([2]; 5 mg/kg p.o.) [%]	IL-1ß plasma level ([2]; 5 mg/kg p.o.) [pg/mL]	IC50 [3] [µM]	IC50 [4] [µM]	IC50 [5] [µM]	IC50 [6] [µM]	reduction of TNF-α production ([1]; 40 mg/kg p.o.) [%]	TNF-α plasma level ([1]; 40 mg/kg p.o.) [pg/mL]	IC50 [7] [µM]	reduction of IL-1ß ([2]; 40 mg/kg p.o.) [%]	IL-1ß plasma level ([2]; 40 mg/kg p.o.) [pg/mL]	IC50 [8, 9] [µM]	IC50 [8, 10] [µM]
C[C@@H]1C[C@H]2[C@@H]3CCC4=CC(=O)C=C[C@]4(C)[C@@]3(F)[C@@H](O)C[C@]2(C)[C@@]1(O)C(=O)CO [Dexamethasone, reference compound]	75.8	394	63.0	338											
CCOC(=O)c1cc(O)c(O)c(O)c1 [compound 3, ethyl gallate]					17.3 ± 4.61	36.9 ± 3.35	23.4 ± 2.67	39.5 ± 2.86							
CC(/C=C/C=C(\C)C(=O)O)=C\C=C\C=C(C)\C=C\C=C(/C)C(=O)O [compound 4, crocetin]					20.4 ± 2.48	35.4 ± 2.34	22.2 ± 3.83	41.1 ± 1.69	43.6	914	25.6 ± 2.47	39.8	549	23.4 ± 2.62	23.4 to 25.6
O=C(O)/C=C/c1ccc(O)c(O)c1 [compound 7, Caffeic acid]					45 ± 1.93	59.3 ± 2.94	49.6 ± 1.33	62.3 ± 2.94			78 ± 3.94			19.2 ± 4.97	
O=C(O)c1cc(O)c(O)c(O)c1 [compound 10, gallic acid]					23.8 ± 2.14	42.1 ± 3.62	29.3 ± 3.12	47.6 ± 1.67							
CC/C=C\C[C@H]1C(=O)CC[C@@H]1CC(=O)O [compound 11, jasmonic acid]					39.4 ± 2.85	57.9 ± 0.61	41.4 ± 1.67	59.2 ± 2.25	48.9	830	21.3 ± 1.35	54.2	418	29.4 ± 1.65	21.3 to 29.4
N[C@@H](Cn1ccc(=O)c(O)c1)C(=O)O [compound 12, L-mimosine]					25.2 ± 2.48	64.2 ± 2.53		65.8 ± 1.86	60.7	639	21.2 ± 1.36	16.3	763	19.2 ± 1.53	19.2 to 21.2
CC(/C=C/C=C(\C)C(=O)O[C@@H]1O[C@H](CO[C@@H]2O[C@H](CO)[C@@H](O)[C@H](O)[C@H]2O)[C@@H](O)[C@H](O)[C@H]1O)=C\C=C\C=C(C)\C=C\C=C(/C)C(=O)O[C@@H]1O[C@H](CO[C@@H]2O[C@H](CO)[C@@H](O)[C@H](O)[C@H]2O)[C@@H](O)[C@H](O)[C@H]1O [compound 14, crocin]					22.4 ± 1.08	29.2 ± 3.69	25.2 ± 2.56	31.2 ± 2.64	48.4	836	31.5 ± 1.25	50.2	456	27.2 ± 4.51	27.2 to 31.5
